The source of these data is ChEMBL document CHEMBL4354843, “Structure-Based Design of a Potent and Selective Covalent Inhibitor for SRC Kinase That Targets a P-Loop Cysteine” (J Med Chem, 2020).

Assay [1] deals with Mus musculus. The experiment in a line: In vivo inhibition of SRC in C57B6 mouse assessed as reduction in phosphorylation of SRC Y416 at 5 mg/kg, ip measured after 2 to 4 hrs by Western blot analysis. In kind it is functional, organism-based. The method in brief:
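Adult C57B6 mice, n = 2 per condition, dosed intraperitoneally 5 mg/kg three times every 12 h; vehicle 5% DMSO/95% D5W. Spleens taken 2 or 4 h after the final dose and lysed in M-PER with protease/phosphatase inhibitors. Lysates blotted for phospho-SRC Y416, total SRC and β-actin.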
Background: A western blot detects proteins with antibodies after separation by electrophoresis.

Assay [2] deals with Bone morphogenetic protein receptor type-2 (Homo sapiens) (UniProt Q13873). The experiment in a line: Binding affinity to wild-type human partial length BMPR2 (R179 to Q526 residues) expressed in mammalian expression system assessed as residual binding level at 1 uM by Kinomescan method relative to control.
The target in assay [3] is Cyclin-dependent kinase 13 (Homo sapiens) (UniProt Q14004). In words: Binding affinity to wild-type human partial length CDC2L5 (H675 to S1054 residues) expressed in mammalian expression system assessed as residual binding level at 1 uM by Kinomescan method relative to control.
For assay [4], the target named is Cyclin-dependent kinase 19 (Homo sapiens) (UniProt Q9BWU1). In words: Binding affinity to wild-type human partial length CDK11 (M1 to N360 residues) expressed in bacterial expression system assessed as residual binding level at 1 uM by Kinomescan method relative to control. The method, boiled down:
(§1)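 KinomeScan, an active site-directed competition binding panel of 468 kinases. The test compound was at 1 μM. The readout is remaining kinase binding as a percentage of the DMSO control. Scores above 35% were treated as weak binding and not listed.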

Assay [5] deals with Citron Rho-interacting kinase (Homo sapiens) (UniProt O14578). In words: Binding affinity to wild-type human partial length CIT (M68 to E432 residues) expressed in bacterial expression system assessed as residual binding level at 1 uM by Kinomescan method relative to control.
Assay [6] has as its target Macrophage colony-stimulating factor 1 receptor (Homo sapiens) (UniProt P07333). In words: Binding affinity to wild-type human partial length CSF1R (I564 to S939 residues) expressed in bacterial expression system assessed as residual binding level at 1 uM by Kinomescan method relative to control. The method in brief: (§2)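 Active-site-directed competition binding panel of 468 kinases (KinomeScan), compound at 1 μM. The read-out is kinase remaining bound, given as a percentage of the DMSO control. […]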

Assay [7] addresses Epidermal growth factor receptor (Homo sapiens) (UniProt P00533). In words: Binding affinity to wild-type human partial length EGFR (R669 to V1011 residues) expressed in bacterial expression system assessed as residual binding level at 1 uM by Kinomescan method relative to control.
The subject of assay [8] is Epidermal growth factor receptor (Homo sapiens), P00533 [L861Q]. The experiment in a line: Binding affinity to human partial length EGFR L861Q mutant (R669 to V1011 residues) expressed in bacterial expression system assessed as residual binding level at 1 uM by Kinomescan method relative to control. The method in brief: (§3)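 KinomeScan active site-directed competition binding panel (468 kinases), compound tested at 1 μM. Result expressed as remaining kinase signal versus DMSO control (percent of control).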

The target of assay [9] is Rhodopsin kinase GRK1 (Homo sapiens) (UniProt Q15835). The experiment in a line: Binding affinity to wild-type human full length GRK1 (M1 to S563 residues) expressed in mammalian expression system assessed as residual binding level at 1 uM by Kinomescan method relative to control. The method in brief:
as §1

Assay [10] has as its target Mitogen-activated protein kinase kinase kinase kinase 1 (Homo sapiens) (UniProt Q92918). The experiment in a line: Binding affinity to wild-type human full length HPK1 (M1 to R799 residues) expressed in bacterial expression system assessed as residual binding level at 1 uM by Kinomescan method relative to control. The method in brief: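 Active-site-directed KinomeScan competition binding panel covering 468 kinases, compound tested at 1 μM. Each readout is the kinase signal remaining with compound, expressed as a percentage of the DMSO control. […]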

For assay [11], the target named is Tyrosine-protein kinase JAK1 (Homo sapiens) (UniProt P23458). The experiment in a line: Binding affinity to wild-type human partial length JAK1 JH2 pseudokinase domain (R537 to D855 residues) expressed in mammalian expression system assessed as residual binding level at 1 uM by Kinomescan method relative to control.
Sequence of Tyrosine-protein kinase JAK1 (Homo sapiens) (P23458 whole entry, the tested form may be a part): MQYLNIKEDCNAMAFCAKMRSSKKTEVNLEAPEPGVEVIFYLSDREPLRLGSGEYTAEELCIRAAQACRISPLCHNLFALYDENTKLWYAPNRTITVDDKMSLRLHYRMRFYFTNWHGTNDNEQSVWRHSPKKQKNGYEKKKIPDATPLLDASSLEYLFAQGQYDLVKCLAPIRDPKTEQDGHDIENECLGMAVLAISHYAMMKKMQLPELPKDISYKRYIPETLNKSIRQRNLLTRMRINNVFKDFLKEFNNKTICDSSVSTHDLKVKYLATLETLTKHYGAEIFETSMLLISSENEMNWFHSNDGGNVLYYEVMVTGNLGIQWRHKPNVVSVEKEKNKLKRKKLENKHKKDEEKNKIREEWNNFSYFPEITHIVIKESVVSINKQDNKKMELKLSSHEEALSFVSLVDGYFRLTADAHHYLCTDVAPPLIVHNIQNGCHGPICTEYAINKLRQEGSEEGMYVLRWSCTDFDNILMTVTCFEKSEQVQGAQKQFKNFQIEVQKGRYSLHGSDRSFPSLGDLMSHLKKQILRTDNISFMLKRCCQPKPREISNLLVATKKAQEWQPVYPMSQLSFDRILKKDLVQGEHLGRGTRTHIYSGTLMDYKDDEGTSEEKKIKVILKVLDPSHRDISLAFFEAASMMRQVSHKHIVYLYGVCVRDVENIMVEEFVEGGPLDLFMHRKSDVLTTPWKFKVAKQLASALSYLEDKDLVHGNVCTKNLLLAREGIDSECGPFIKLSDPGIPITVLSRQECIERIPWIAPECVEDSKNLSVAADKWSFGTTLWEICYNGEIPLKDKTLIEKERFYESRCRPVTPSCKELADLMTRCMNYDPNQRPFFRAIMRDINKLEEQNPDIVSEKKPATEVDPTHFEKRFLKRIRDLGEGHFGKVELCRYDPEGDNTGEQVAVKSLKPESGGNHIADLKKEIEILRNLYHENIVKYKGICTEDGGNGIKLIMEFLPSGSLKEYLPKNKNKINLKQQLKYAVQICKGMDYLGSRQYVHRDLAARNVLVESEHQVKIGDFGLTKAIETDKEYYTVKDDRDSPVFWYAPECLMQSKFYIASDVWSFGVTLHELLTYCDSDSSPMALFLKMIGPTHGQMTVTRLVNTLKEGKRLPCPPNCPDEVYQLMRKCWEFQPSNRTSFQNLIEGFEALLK
Assay [12] addresses MAP kinase-activated protein kinase 2 (Homo sapiens) (UniProt P49137). The experiment in a line: Binding affinity to wild-type human partial length MAPKAPK2 (V48 to D345 residues) expressed in bacterial expression system assessed as residual binding level at 1 uM by Kinomescan method relative to control.
The target in assay [13] is Serine/threonine-protein kinase 4 (Homo sapiens) (UniProt Q13043). The experiment in a line: Binding affinity to wild-type human full length MST1 (M1 to F487 residues) expressed in bacterial expression system assessed as residual binding level at 1 uM by Kinomescan method relative to control. The method in brief: as §1
Assay [14] concerns the target Myosin-IIIa (Homo sapiens) (UniProt Q8NEV4). In words: Binding affinity to wild-type human partial length MYO3A (M1 to K338 residues) expressed in bacterial expression system assessed as residual binding level at 1 uM by Kinomescan method relative to control.
Assay [15] concerns the target Serine/threonine-protein kinase PAK 1 (Homo sapiens) (UniProt Q13153). The experiment in a line: Binding affinity to wild-type human partial length PAK1 (S149 to H545 residues) expressed in bacterial expression system assessed as residual binding level at 1 uM by Kinomescan method relative to control.
Assay [16] concerns the target Phosphorylase b kinase gamma catalytic chain, liver/testis isoform (Homo sapiens) (UniProt P15735). In words: Binding affinity to wild-type human partial length PHKG2 (M1 to W300 residues) expressed in bacterial expression system assessed as residual binding level at 1 uM by Kinomescan method relative to control.
In assay [17] the target is Serine/threonine-protein kinase N1 (Homo sapiens) (UniProt Q16512). In words: Binding affinity to wild-type human partial length PKN1 (E598 to C948 residues) expressed in bacterial expression system assessed as residual binding level at 1 uM by Kinomescan method relative to control. The method, boiled down:
as §2

Assay [18] concerns the target Serine/threonine-protein kinase PLK3 (Homo sapiens) (UniProt Q9H4B4). In words: Binding affinity to wild-type human partial length PLK3 (A42 to L334 residues) expressed in mammalian expression system assessed as residual binding level at 1 uM by Kinomescan method relative to control.
In assay [19] the test system is Proto-oncogene tyrosine-protein kinase receptor Ret (Homo sapiens), P07949 [M918T]. The experiment in a line: Binding affinity to human partial length RET M918T mutant (E713 to D1014 residues) expressed in bacterial expression system assessed as residual binding level at 1 uM by Kinomescan method relative to control. The method, boiled down:
as §3

Assay [20] concerns the target Ribosomal protein S6 kinase alpha-5 (Homo sapiens) (UniProt O75582). The experiment in a line: Binding affinity to wild-type human partial length C-terminal RPS6KA5 kinase domain 2 (V390 to T718 residues) expressed in bacterial expression system assessed as residual binding level at 1 uM by Kinomescan method relative to control.
Assay [21] concerns the target Serine/threonine-protein kinase 25 (Homo sapiens) (UniProt O00506). In words: Binding affinity to wild-type human partial length YSK1 (V14 to H295 residues) expressed in bacterial expression system assessed as residual binding level at 1 uM by Kinomescan method relative to control.

The source made the active and inactive calls. The calls are words filed in the database; no cut-off is given here.

Sequence of Phosphorylase b kinase gamma catalytic chain, liver/testis isoform (Homo sapiens) (P15735 whole entry, the tested form may be a part, canonical isoform): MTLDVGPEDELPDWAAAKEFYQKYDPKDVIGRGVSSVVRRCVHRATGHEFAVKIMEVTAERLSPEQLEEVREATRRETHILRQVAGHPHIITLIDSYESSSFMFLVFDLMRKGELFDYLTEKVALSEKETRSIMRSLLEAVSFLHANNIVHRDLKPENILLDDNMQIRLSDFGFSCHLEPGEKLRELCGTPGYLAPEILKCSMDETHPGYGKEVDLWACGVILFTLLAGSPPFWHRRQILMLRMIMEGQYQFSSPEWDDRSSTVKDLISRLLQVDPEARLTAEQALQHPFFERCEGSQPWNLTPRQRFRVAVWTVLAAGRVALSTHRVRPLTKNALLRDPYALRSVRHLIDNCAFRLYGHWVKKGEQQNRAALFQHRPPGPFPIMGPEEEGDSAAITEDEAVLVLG
Sequence of Rhodopsin kinase GRK1 (Homo sapiens) (Q15835 whole entry, the tested form may be a part): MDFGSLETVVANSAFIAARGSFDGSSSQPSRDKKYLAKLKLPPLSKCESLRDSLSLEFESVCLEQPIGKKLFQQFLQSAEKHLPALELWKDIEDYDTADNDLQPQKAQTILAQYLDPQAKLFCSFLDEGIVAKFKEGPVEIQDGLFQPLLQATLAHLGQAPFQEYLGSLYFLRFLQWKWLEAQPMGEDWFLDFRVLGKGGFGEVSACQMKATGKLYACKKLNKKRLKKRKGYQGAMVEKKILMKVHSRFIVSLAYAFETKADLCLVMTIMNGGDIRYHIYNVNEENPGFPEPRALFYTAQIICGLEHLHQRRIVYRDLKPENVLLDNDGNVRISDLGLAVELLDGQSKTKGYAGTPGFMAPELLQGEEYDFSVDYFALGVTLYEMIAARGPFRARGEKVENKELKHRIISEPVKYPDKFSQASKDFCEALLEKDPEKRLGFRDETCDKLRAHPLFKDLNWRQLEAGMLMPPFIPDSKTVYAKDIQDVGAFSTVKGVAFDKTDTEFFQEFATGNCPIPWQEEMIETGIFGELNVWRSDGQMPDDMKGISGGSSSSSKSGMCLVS
Sequence of Mitogen-activated protein kinase kinase kinase kinase 1 (Homo sapiens) (Q92918 whole entry, looked up, the tested form may be a part): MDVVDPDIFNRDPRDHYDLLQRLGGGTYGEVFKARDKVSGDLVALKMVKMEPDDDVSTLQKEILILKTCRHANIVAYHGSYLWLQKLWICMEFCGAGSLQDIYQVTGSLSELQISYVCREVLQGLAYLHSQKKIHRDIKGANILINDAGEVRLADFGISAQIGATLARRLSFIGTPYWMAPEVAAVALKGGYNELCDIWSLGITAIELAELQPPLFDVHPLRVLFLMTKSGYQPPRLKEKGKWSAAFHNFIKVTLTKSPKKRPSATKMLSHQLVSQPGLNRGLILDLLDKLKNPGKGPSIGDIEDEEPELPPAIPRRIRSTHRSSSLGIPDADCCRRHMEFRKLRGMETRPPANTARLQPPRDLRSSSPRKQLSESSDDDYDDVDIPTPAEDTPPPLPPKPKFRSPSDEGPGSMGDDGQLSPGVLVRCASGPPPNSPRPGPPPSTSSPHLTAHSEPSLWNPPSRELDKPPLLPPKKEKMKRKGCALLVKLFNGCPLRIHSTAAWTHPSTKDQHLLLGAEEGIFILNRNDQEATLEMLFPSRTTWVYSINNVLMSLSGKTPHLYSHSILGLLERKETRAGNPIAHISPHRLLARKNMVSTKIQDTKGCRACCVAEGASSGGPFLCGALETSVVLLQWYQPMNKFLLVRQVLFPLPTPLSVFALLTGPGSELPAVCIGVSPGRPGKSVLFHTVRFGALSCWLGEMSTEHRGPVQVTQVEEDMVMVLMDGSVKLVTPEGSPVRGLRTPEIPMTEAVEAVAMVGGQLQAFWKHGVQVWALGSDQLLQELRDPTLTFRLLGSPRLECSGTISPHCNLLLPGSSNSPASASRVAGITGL
Sequence of Serine/threonine-protein kinase PAK 1 (Homo sapiens) (Q13153 whole entry, the tested form may be a part, canonical isoform): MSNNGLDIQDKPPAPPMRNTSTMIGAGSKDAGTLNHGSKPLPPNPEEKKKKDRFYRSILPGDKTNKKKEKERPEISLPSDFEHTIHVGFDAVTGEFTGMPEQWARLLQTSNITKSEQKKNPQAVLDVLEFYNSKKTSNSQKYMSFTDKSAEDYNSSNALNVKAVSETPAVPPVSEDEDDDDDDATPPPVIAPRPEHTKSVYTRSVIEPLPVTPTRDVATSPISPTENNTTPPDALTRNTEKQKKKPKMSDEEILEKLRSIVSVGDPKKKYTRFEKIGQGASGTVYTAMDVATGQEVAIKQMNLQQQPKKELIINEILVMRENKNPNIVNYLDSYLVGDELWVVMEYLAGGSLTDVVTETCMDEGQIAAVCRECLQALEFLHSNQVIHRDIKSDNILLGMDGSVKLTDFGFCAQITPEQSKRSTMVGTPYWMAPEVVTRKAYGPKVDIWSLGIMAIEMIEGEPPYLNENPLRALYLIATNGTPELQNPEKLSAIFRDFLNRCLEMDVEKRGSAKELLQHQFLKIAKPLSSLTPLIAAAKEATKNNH
Sequence of MAP kinase-activated protein kinase 2 (Homo sapiens) (P49137 whole entry, looked up, the tested form may be a part): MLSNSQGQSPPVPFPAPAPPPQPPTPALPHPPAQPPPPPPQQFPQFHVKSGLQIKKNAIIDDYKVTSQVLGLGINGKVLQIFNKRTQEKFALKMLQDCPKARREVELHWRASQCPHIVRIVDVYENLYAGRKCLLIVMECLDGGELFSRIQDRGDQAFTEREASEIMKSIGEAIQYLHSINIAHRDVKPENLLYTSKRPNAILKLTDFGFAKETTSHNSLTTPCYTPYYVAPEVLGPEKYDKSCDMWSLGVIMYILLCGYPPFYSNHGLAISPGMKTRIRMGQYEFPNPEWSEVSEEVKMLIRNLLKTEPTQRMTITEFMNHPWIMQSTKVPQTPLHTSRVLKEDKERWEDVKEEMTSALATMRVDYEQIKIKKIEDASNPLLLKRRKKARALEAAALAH
Sequence of Ribosomal protein S6 kinase alpha-5 (Homo sapiens) (O75582 whole entry, looked up, the tested form may be a part): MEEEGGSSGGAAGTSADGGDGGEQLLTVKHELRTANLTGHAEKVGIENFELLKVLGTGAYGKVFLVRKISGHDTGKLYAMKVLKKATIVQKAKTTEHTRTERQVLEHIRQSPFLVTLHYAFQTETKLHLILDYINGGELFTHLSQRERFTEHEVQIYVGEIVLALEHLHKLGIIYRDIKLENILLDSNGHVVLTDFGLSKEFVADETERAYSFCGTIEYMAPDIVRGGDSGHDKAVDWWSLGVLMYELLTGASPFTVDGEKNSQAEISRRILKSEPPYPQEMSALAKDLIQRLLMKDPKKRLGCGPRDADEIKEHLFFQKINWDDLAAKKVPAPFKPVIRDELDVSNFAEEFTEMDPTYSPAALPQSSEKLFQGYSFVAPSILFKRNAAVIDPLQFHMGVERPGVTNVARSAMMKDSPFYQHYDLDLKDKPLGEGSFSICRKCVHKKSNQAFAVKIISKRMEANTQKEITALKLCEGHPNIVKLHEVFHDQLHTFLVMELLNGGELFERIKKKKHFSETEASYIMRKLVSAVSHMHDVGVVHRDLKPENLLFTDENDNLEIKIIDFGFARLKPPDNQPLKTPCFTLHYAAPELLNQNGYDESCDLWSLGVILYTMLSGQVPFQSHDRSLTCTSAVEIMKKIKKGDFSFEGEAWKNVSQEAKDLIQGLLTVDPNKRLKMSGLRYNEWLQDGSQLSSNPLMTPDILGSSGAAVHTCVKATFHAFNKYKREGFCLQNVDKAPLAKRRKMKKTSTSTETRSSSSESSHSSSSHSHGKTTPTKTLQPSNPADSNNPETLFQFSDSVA

Consider `C=CC(=O)Nc1ccccc1Nc1nc(Nc2ccc(N3CCN(C)CC3)cc2)ncc1C(=O)Nc1c(C)cccc1Cl`, for which the inhibition entry in assay [1] is “Active”. Further, the Activity in [2] is 100%; in assay [3] it was 92%; in assay [4], 96%; in [5], 100%; in assay [6], 7.3%; in assay [7], 80%. Further, the Activity in [8] amounted to 55%; in [9], 69%; in assay [10] it was 100%; in [11] it was 100%; in [12] it was 100%; in assay [13] it was 93%. Besides, the Activity was determined as 100% in assay [14]; 100% in assay [15]; 100% in [16]; 83% in assay [17]; 100% in assay [18]; 87% in assay [19]. For the same compound, the Activity in assay [20] and in assay [21] was 100% throughout.
